Assay results: ChEMBL document CHEMBL5344428, “Discovery, Crystallographic Studies, and Mechanistic Investigations of Novel Phenylalanine Derivatives Bearing a Quinazolin-4-one Scaffold as Potent HIV Capsid Modulators” (J Med Chem, 2023)

What was measured:
[1] = Cytotoxicity against human MT4 cells assessed as reduction in cell viability incubated for 5 days by MTT assay; assay type: toxicity, cell-based; details: MT4 cells, time 5 day
How it was run: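 Uninfected MT-4 cells were exposed to compound, and viability was read by the MTT method. […] Each value was run in at least triplicate and averaged from at least three independent experiments.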

[2] = system: Human immunodeficiency virus 1; assay: Antiviral activity against HIV1 IIIB infected in human MT4 cells assessed as reduction in virus induced cytopathic effect measured after 5 days by MTT assay; assay type: functional, organism-based; details: Human immunodeficiency virus 1, IIIB, MT4, 120 h
How it was run: (§1)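 MT-4 cells were infected with HIV-1 IIIB or HIV-2 ROD, and cell viability was read by MTT. […] Each value was run in at least triplicate and averaged from at least three independent experiments.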

[3] = Selectivity index, ratio of CC50 for cytotoxicity against human MT4 cells to EC50 for antiviral activity against HIV1 IIIB infected in human MT4 cells; assay type: toxicity, cell-based; details: read-out: Ratio CC50/EC50
How it was run: (§2)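 SI is CC50 divided by EC50. CC50 comes from MTT viability of uninfected MT-4 cells. EC50 comes from MTT-read protection of MT-4 cells infected with HIV-1 IIIB or HIV-2 ROD. Each value was run in at least triplicate.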

[4] = system: Human immunodeficiency virus 2; assay: Antiviral activity against HIV2 ROD infected in human MT4 cells assessed as reduction in virus induced cytopathic effect measured after 5 days by MTT assay; assay type: functional, organism-based; details: Human immunodeficiency virus 2, ROD, MT4, 120 h; how it was run: as §1
[5] = Selectivity ratio of EC50 for antiviral activity against HIV1 IIIB infected in human MT4 cells to EC50 for antiviral activity against HIV2 ROD infected in human MT4 cells; assay type: toxicity, cell-based
How it was run: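 Ratio is EC50 against HIV-1 IIIB divided by EC50 against HIV-2 ROD. Both EC50 values come from MTT-read protection of infected MT-4 cells.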

[6] = Selectivity index, ratio of CC50 for cytotoxicity against human MT4 cells to EC50 for antiviral activity against HIV2 ROD infected in human MT4 cells; assay type: toxicity, cell-based; details: read-out: Ratio CC50/EC50; how it was run: as §2

SMILES | CC50 at 120 h [1] | EC50 [2] | selectivity ratio [3] | EC50 [4] | Ratio EC50 [5] | selectivity ratio [6]
COc1ccc(N(C)C(=O)[C@H](Cc2cc(F)cc(F)c2)NC(=O)CN(Cc2ccc(F)cc2)C(=O)Cc2c(C)[nH]c3ccccc23)cc1 | 22.6 µM | 2.79 µM | 8 | > 22.6 µM | < 0.12 | –
COc1ccc(N(C)C(=O)[C@H](Cc2ccccc2)NC(=O)CN2CCN(C(=O)Cc3c[nH]c4ccc(O)cc34)CC2=O)cc1 | > 209 µM | – | > 1.06 | – | 1.06 | > 1.12
COC(=O)C(C)(C)Sc1nnc([C@H](Cc2ccccc2)NC(=O)Cc2c(C)[nH]c3ccccc23)n1-c1ccc(OC)cc1 | 22.6 µM | 2.88 µM | 8 | > 22.6 µM | 0.13 | –
COc1ccc(-n2c(SCc3cncs3)nnc2[C@H](Cc2ccccc2)NC(=O)Cc2c(C)[nH]c3ccccc23)cc1 | 33.9 µM | 0.9 µM | 38 | 3.98 µM | 0.23 | 9
COc1ccc(-n2c(SCCN(C)C)nnc2[C@H](Cc2ccccc2)NC(=O)Cc2c(C)[nH]c3ccccc23)cc1 | – | 0.85 µM | 27 | > 22.9 µM | < 0.04 | –
COc1ccc(N(C)C(=O)[C@H](Cc2ccccc2)NC(=O)CN2CCN(C(=O)c3ccc(NS(C)(=O)=O)cc3)CC2=O)cc1 | > 201 µM | – | > 1.05 | – | < 0.96 | –
COc1ccc(N(C)C(=O)[C@H](Cc2cc(F)cc(F)c2)NC(=O)CN2CCN(C(=O)Cc3c[nH]c4ccc(Br)cc34)CC2=O)cc1 | 3.15 µM | > 3.15 µM | < 1 | > 3.15 µM | – | < 1
COc1ccc(-n2c(SCCCN3CCOCC3)nnc2[C@H](Cc2ccccc2)NC(=O)Cc2c(C)[nH]c3ccccc23)cc1 | – | 0.59 µM | 83 | 3.73 µM | 0.16 | 13
COc1ccc(N(C)C(=O)[C@H](Cc2cc(F)cc(F)c2)NC(=O)CN2CCN(C(=O)Cc3c[nH]c4ccc(OC)cc34)CC2=O)cc1 | 15.9 µM | > 15.9 µM | < 1 | > 15.9 µM | – | < 1
COc1ccc(N(C)C(=O)[C@H](Cc2ccccc2)NC(=O)Cn2ccc(NC(=O)c3ccc([N+](=O)[O-])cc3)cc2=O)cc1 | 31.9 µM | > 31.9 µM | – | > 31.9 µM | – | –
COc1ccc(N(C)C(=O)[C@H](Cc2ccccc2)NC(=O)Cn2ccc(NC(=O)c3ccc(F)cc3)cc2=O)cc1 | 34.8 µM | > 34.8 µM | – | 16.2 µM | > 2.15 | 2.15
COc1ccc(N(C)C(=O)[C@H](Cc2cc(F)cc(F)c2)NC(=O)CN(CC2CCCCC2)C(=O)Cc2c[nH]c3ccc(Br)cc23)cc1 | 17.6 µM | > 17.6 µM | < 1 | > 17.6 µM | – | < 1
COc1ccc(N(C)C(=O)[C@H](Cc2cc(F)cc(F)c2)NC(=O)CN2CCN(C(=O)c3ccc(NC(C)=O)cc3)CC2=O)cc1 | 196 µM | – | 1.11 | – | 0.92 | 1.02
COc1ccc(N(C)C(=O)[C@H](Cc2cc(F)cc(F)c2)NC(=O)CN2CCN(C(=O)c3ccc(NS(C)(=O)=O)cc3)CC2=O)cc1 | > 190 µM | – | > 1.18 | – | 0.88 | > 1.04
COc1ccc(-n2c(SCc3ccc(B(O)O)cc3)nnc2[C@H](Cc2ccccc2)NC(=O)Cc2c(C)[nH]c3ccccc23)cc1 | 20.8 µM | 2.71 µM | 8 | > 20.8 µM | < 0.13 | –
COc1ccc(N(C)C(=O)[C@H](Cc2ccccc2)NC(=O)CN2CCN(C(=O)c3ccc(NC(=O)C(F)(F)F)cc3)CC2=O)cc1 | > 195 µM | – | > 1.24 | 15 µM | 10.54 | > 13.1
COc1ccc(N(C)C(=O)[C@H](Cc2cc(F)cc(F)c2)NC(=O)CN(Cc2ccc(F)cc2)C(=O)Cc2ccc3ccccc3c2)cc1 | > 160 µM | – | – | – | – | –
COc1ccc(N(C)C(=O)[C@H](Cc2ccccc2)NC(=O)Cn2ccc(NC(=O)c3ccc4ccccc4c3)cc2=O)cc1 | 27.6 µM | > 27.6 µM | – | > 27.6 µM | – | –
COc1ccc(N(C)C(=O)[C@H](Cc2ccccc2)NC(=O)Cn2ccc(NC(=O)c3ccc(Cl)cc3)cc2=O)cc1 | 25.5 µM | > 25.5 µM | – | > 25.5 µM | – | –

SMILES | CC50 at 120 h [1] | EC50 [2] | selectivity ratio [3] | EC50 [4] | Ratio EC50 [5] | selectivity ratio [6]
COc1ccc(-n2c(SCCC3CCCCC3)nnc2[C@H](Cc2ccccc2)NC(=O)Cc2c(C)[nH]c3ccccc23)cc1 | > 206 µM | – | – | – | – | –
COc1ccc(N(C)C(=O)[C@H](Cc2cc(F)cc(F)c2)NC(=O)CN(Cc2ccccc2)C(=O)Cc2ccc3ccccc3c2)cc1 | 176 µM | – | < 1 | > 18.9 µM | – | < 1
COc1ccc(N(C)C(=O)[C@H](Cc2cc(F)cc(F)c2)NC(=O)CN(Cc2ccc(F)cc2)C(=O)Cc2cccc3ccccc23)cc1 | > 191 µM | – | – | 5.87 µM | > 32.6 | > 33
COc1ccc(N(C)C(=O)[C@H](Cc2ccccc2)NC(=O)Cn2ccc(NC(=O)c3ccc(Br)cc3)cc2=O)cc1 | 23.5 µM | > 23.5 µM | – | > 23.5 µM | – | –
COc1ccc(N(C)C(=O)[C@H](Cc2cc(F)cc(F)c2)NC(=O)CN(Cc2ccc(C#N)cc2)C(=O)Cc2ccc3ccccc3c2)cc1 | > 189 µM | – | – | – | 1.17 | > 1
COc1ccc(-n2c(SCCN3CCOCC3)nnc2[C@H](Cc2ccccc2)NC(=O)Cc2c(C)[nH]c3ccccc23)cc1 | – | 0.79 µM | 103 | 4.98 µM | 0.16 | 16
O=C(CN1CCN(S(=O)(=O)c2ccc([N+](=O)[O-])cc2)CC1)N[C@@H](Cc1ccccc1)c1nc2ccccc2c(=O)n1-c1ccc(S(=O)(=O)N2CCS(=O)(=O)CC2)cc1 | > 145 µM | 12.6 µM | > 11.5 | 0.73 µM | – | > 198
COc1ccc(N(C)C(=O)[C@H](Cc2cc(F)cc(F)c2)NC(=O)CN2CCN(C(=O)Cc3c[nH]c4ccc(O)cc34)CC2=O)cc1 | 132 µM | – | < 1 | 49.6 µM | – | 2.65
COc1ccc(-n2c(SCCC(F)(F)F)nnc2[C@H](Cc2ccccc2)NC(=O)Cc2c(C)[nH]c3ccccc23)cc1 | 30.8 µM | 2.87 µM | 11 | > 30.8 µM | < 0.09 | –
COc1ccc(N(C)C(=O)[C@H](Cc2cc(F)cc(F)c2)NC(=O)CN(Cc2ccc(C#N)cc2)C(=O)Cc2cccc3ccccc23)cc1 | > 189 µM | > 189 µM | – | 2.3 µM | 82.32 | > 82
COc1ccc(-n2c(SCc3ccncc3)nnc2[C@H](Cc2ccccc2)NC(=O)Cc2c(C)[nH]c3ccccc23)cc1 | – | 2.89 µM | 9 | 4.27 µM | 0.68 | 6
COc1ccc(N(C)C(=O)[C@H](Cc2ccccc2)NC(=O)CN2CCN(C(=O)Cc3c[nH]c4ccc(Br)cc34)CC2=O)cc1 | 16.4 µM | > 16.4 µM | < 1 | > 16.4 µM | – | < 1
COc1ccc(N(C)C(=O)[C@H](Cc2ccccc2)NC(=O)CN2CCN(C(=O)c3ccc(NC(C)=O)cc3)CC2=O)cc1 | > 213 µM | – | > 1.05 | – | 1.1 | > 1.16
COc1ccc(-n2c(SCc3cccnc3)nnc2[C@H](Cc2ccccc2)NC(=O)Cc2c(C)[nH]c3ccccc23)cc1 | 24 µM | 2.99 µM | 8 | > 7.81 µM | < 0.38 | –
COc1ccc(N(C)C(=O)[C@H](Cc2ccccc2)NC(=O)Cn2ccc(NC(=O)c3ccc(N)cc3)cc2=O)cc1 | 189 µM | – | – | 17.1 µM | > 11.04 | 11
COc1ccc(N(C)C(=O)[C@H](Cc2ccccc2)NC(=O)CN2CCN(C(=O)c3ccc(NC(=O)C4CC4)cc3)CC2=O)cc1 | 168 µM | – | < 1 | 15 µM | > 11.15 | 11.2
COc1ccc(-n2c(SCCF)nnc2[C@H](Cc2ccccc2)NC(=O)Cc2c(C)[nH]c3ccccc23)cc1 | – | 1.24 µM | 20 | 4.07 µM | 0.3 | 6
COc1ccc(-n2c(SCC#N)nnc2[C@H](Cc2ccccc2)NC(=O)Cc2c(C)[nH]c3ccccc23)cc1 | – | 0.59 µM | 163 | 2.69 µM | 0.22 | 36
